The record followed here is ChEMBL document CHEMBL1133674, “A peptide prodrug approach for improving bisphosphonate oral absorption” (J Med Chem, 2000).

Residues, ends and D or L forms follow the SMILES beside them.

Series [1] in a line: Apical to basolateral fluxes across Caco-2 cell monolayers at 37 degree celsius was studied. The format is ADME, organism-based. To be noted: human, read-out: Permeability. An outline of the steps:
(§1)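 Caco-2 monolayers (passage 46-48) grown on collagen-coated polycarbonate Transwell filters, 21-25 days after seeding at 80 000 cells/cm2; TEER checked the day before. Transport run in HBSS with 25 mM Hepes, pH 7.4, at 37 °C with stirring. Receiver sampled at intervals up to 4 h, radioactivity counted by scintillation. Papp = dQ/dt·1/(AC0), computed separately for bisphosphonate and Pro-Phe parts; mean ± SD.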
For orientation: Passage across Caco-2 layers is used to estimate intestinal permeability.

A short description of series [2]: (§2) Basolateral to apical fluxes across Caco-2 cell monolayers at 37 degree celsius was studied. Format: ADME, organism-based. The following applies: human, read-out: Permeability. In short, it runs like this:
as §1

For another series, the species on record is Homo sapiens. The description is as §2. The format is ADME, organism-based. An outline of the steps: as §1
Series [3] can be described thus: Bioavailability by the ratios of 14C p.o. /14C i.v. accumulated in urine at 24 hr (dose 10 mg/kg p.o.). The format is ADME, organism-based. To be noted: eutheria, in vivo, po. In short, it runs like this: (§3)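 Male Sabra rats, housed in metabolic cages, fasted overnight, dosed by stomach tube at 10 mg/kg bisphosphonate equivalent (n = 6). A 1 mg/kg iv jugular-cannula group served as reference. 14C in tibia or urine measured at 24 h by sample-oxidizer combustion and scintillation counting. F = (amount po × Div)/(amount iv × Dpo) × 100.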

A short description of series [4]: Bioavailability by the ratios of 14C p.o. /14C i.v. accumulated in bone at 24 hr (dose 10 mg/kg p.o.). The format is ADME, organism-based, Bone element. The following applies: eutheria, in vivo, po. An outline of the steps: as §3
Series [5] can be described thus: (§4) Inhibition of HAP dissolution was determined […] at 0.048 mM concentration *: p<0.05. To be noted: 48 µM. An outline of the steps:
(§5)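 Hydroxyapatite tablets (300 mg, 10 mm), wax-coated so that one face is exposed, were stirred overnight at 37 °C in drug solution (240 or 48 µM in Tris, pH 7.4). They were then moved to acetate buffer, pH 5, at 37 °C. Dissolved calcium was read by atomic absorption at timed points, with the medium replenished after each sample.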

A short description of series [6]: Inhibition of HAP dissolution was determined […] at 0.24 mM concentration *: p<0.05. The following applies: 240 µM. An outline of the steps: as §5
Series [7] is described as follows: Inhibition of HAP formation, by the compound (1.0 mM) absorbed, was obtained in vitro studies.*: p<0.05. The following applies: 1000 µM. In short, it runs like this:
(§6)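 HAP precipitation was run with calcium 3.87 mM and phosphate 2.32 mM (Ca/PO4 1.67) in 0.05 M Tris, pH 7.4. Compound (0.1 or 1 mM) was dissolved in the phosphate solution. After 24 h incubation, filtrate calcium was measured by atomic absorption spectroscopy.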

Series [8] is described as follows: Inhibition of HAP formation, by the compound (0.1 mM) absorbed, was obtained in vitro studies.*: p<0.05. To be noted: 100 µM. An outline of the steps:
as §6

Series [9] is described as follows: as §4. Further details: scale not given: the % may be the effect or the level left. To be noted: 48 µM. An outline of the steps: as §5
A short description of series [10]: Inhibition of HAP dissolution was determined in […] at 0.24 mM concentration *: p<0.05. To be noted: 240 µM. The arrangement: scale not given: the % may be the effect or the level left. In short, it runs like this:
as §5

`O=C(O)[C@H](Cc1ccccc1)NC(=O)[C@@H]1CCCN1` (H-Pro-Phe-OH): the Papp A→B in [1] came to 2.29 ×10⁻⁶ cm/s. The Papp B→A in series [2] amounted to 1.14 ×10⁻⁶ cm/s.
Take `O=C(N[C@@H](Cc1ccccc1)C(=O)NCCC(O)(P(=O)(O)O)P(=O)(O)O)[C@@H]1CCCN1` (stereo in doubt; form 1): in series [1], the Papp A→B was 0.5 ×10⁻⁶ cm/s. This molecule had a Permeability in the series listed under Homo sapiens of 0.41 ×10⁻⁶ cm/s.
With `O=C(N[C@@H](Cc1ccccc1)C(=O)NCCCC(O)(P(=O)(O)O)P(=O)(O)O)[C@@H]1CCCN1` (stereo in doubt; form 1), the values for the Bioavailability in series [3] and in series [4] were 3.1% and 1.74%, respectively. In addition, the Papp A→B in series [1] amounted to 0.23 ×10⁻⁶ cm/s. In the series listed under Homo sapiens, the Permeability is 0.16 ×10⁻⁶ cm/s.
Turning to `O=C(N[C@@H](Cc1ccccc1)C(=O)NCCC(O)(P(=O)(O)O)P(=O)(O)O)[C@@H]1CCCN1` (stereo in doubt; form 2), the results for the Bioavailability in series [3] and in series [4] were 3.17% and 1.65%, respectively. The Papp A→B in series [1] is 0.11 ×10⁻⁶ cm/s. For the same molecule, in the series listed under Homo sapiens, the Permeability came out at 0.09 ×10⁻⁶ cm/s. In addition, the figures for the Inhibition in [5] and in series [6] were 79.4% and 59.1%, respectively. Also, the Initial concentration in series [7] came out at 40.5%; in series [8], 83.8%.
In the case of `O=C(N[C@@H](Cc1ccccc1)C(=O)NCCCC(O)(P(=O)(O)O)P(=O)(O)O)[C@@H]1CCCN1` (stereo in doubt; form 2), in series [1], the Papp A→B amounted to 1.03 ×10⁻⁶ cm/s. For the same molecule, the Permeability in the series filed under Homo sapiens was 0.55 ×10⁻⁶ cm/s.
Regarding `OC[C@@H](O)[C@@H](O)[C@H](O)[C@H](O)CO` [MANNITOL], the Papp A→B in series [1] turned out to be 0.26 ×10⁻⁶ cm/s. Also, the Papp B→A in [2] turned out to be 0.22 ×10⁻⁶ cm/s.
As for `NCCC(O)(P(=O)(O)O)P(=O)(O)O` [PAMIDRONIC ACID], the Bioavailability in [3] came to 1.74%; in series [4], 0.44%. Besides, the Papp A→B in series [1] was found to be 0.05 ×10⁻⁶ cm/s. For the same molecule, the Papp B→A in series [2] stood at 0.04 ×10⁻⁶ cm/s. For the same molecule, the results for the Control in [9] and in series [10] were 79.4% and 55.7%, respectively. In addition, the Initial concentration in series [7] came out at 46.9%; in series [8] it was 63.8%.
